Laboratory results from ChEMBL document CHEMBL1123853, “A novel class of cardiotonics. Synthesis and pharmacological properties of [4-(substituted-amino)phenyl]pyridazinones and related derivatives” (1987).

Key:
[1] = system: Canis familiaris; assay: Inotropic activity determined by evaluating the % change in Heart Rate (HR) at a dose of 1 ug/kg administered intravenously […]; assay type: functional, Canis lupus familiaris
Summary of the method: (§1)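 Mongrel dogs of either sex, 7–15 kg, anesthetized with sodium pentobarbital (30 mg/kg iv), open-chest, intubated and ventilated on room air. Compounds given intravenously. A femoral artery catheter with pressure transducer recorded SBP and DBP. dP/dtmax, right ventricular contractile force, cardiac output and heart rate were also recorded, as % change at each iv dose.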

[2] = system: Canis familiaris; assay: Inotropic activity determined by evaluating the % change in Diastolic Blood Pressure (DBP) at a dose of 1 ug/kg administered intravenously […]; assay type: functional, Canis lupus familiaris; summary of the method: as §1
[3] = system: Canis familiaris; assay: Inotropic activity determined by evaluating the % change in Heart Rate (HR) at a dose of 10 ug/kg administered intravenously […]; assay type: functional, Canis lupus familiaris; summary of the method: as §1
[4] = system: Canis familiaris; assay: Inotropic activity determined by evaluating the % change in Systolic Blood Pressure (SBP) at a dose of 1 ug/kg administered intravenously […]; assay type: functional, Canis lupus familiaris, Muscle tissue; summary of the method: as §1
[5] = system: Canis familiaris; assay: Inotropic activity determined by evaluating the % change in Cardiac out put (CO)at a dose of 1 ug/kg administered intravenously […]; assay type: functional, Canis lupus familiaris; summary of the method: as §1
[6] = species on record: Canis familiaris; assay: Positive inotropic in the isolated papillary muscle of the dog.; assay type: functional, Canis lupus familiaris
Summary of the method: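 Right ventricular anterior papillary muscle with septum, from mongrel dogs (7–12 kg, pentobarbital 30 mg/kg iv). It was perfused at about 100 mmHg via the septal artery with blood from a heparinized donor dog and paced at 120/min (1 ms pulses, about 1.5× threshold). Isometric tension was recorded. Saline solutions were injected intra-arterially, with amrinone as reference. ED15 (15% rise in developed tension) was taken from log dose-response curves. Results are mean ± SEM (n = 7) or mean ± range (n = 2).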

[7] = system: Canis familiaris; assay: Inotropic activity determined by evaluating the % change in Diastolic Blood Pressure (DBP) at a dose of 3 ug/kg administered intravenously […]; assay type: functional, Canis lupus familiaris; summary of the method: as §1
[8] = system: Canis familiaris; assay: Inotropic activity determined by evaluating the % change in Heart Rate (HR) at a dose of 3 ug/kg administered intravenously […]; assay type: functional, Canis lupus familiaris; summary of the method: as §1
[9] = system: Canis familiaris; assay: Inotropic activity determined by evaluating the maximum rate of rise in left ventricular pressure at a dose of 3 ug/kg administered intravenously […]; assay type: functional, Canis lupus familiaris, Muscle tissue; summary of the method: as §1
[10] = system: Canis familiaris; assay: Inotropic activity determined by evaluating the maximum rate of rise in left ventricular pressure at a dose of 1 ug/kg administered intravenously […]; assay type: functional, Canis lupus familiaris, Muscle tissue; summary of the method: as §1
[11] = system: Canis familiaris; assay: Inotropic activity determined by evaluating the % change in Systolic Blood Pressure (SBP) at a dose of 3 ug/kg administered intravenously […]; assay type: functional, Canis lupus familiaris, Muscle tissue; summary of the method: as §1
[12] = system: Canis familiaris; assay: Inotropic activity determined by evaluating the % change in Cardiac out put (CO)at a dose of 10 ug/kg administered intravenously […]; assay type: functional, Canis lupus familiaris; summary of the method: as §1
[13] = system: Canis familiaris; assay: Inotropic activity determined by evaluating the % change in Diastolic Blood Pressure (DBP) at a dose of 10 ug/kg administered intravenously […]; assay type: functional, Canis lupus familiaris; summary of the method: as §1
[14] = system: Canis familiaris; assay: Inotropic activity determined by evaluating the % change in contractile force (CF) of right ventricle at a dose of 1 ug/kg administered intravenously […]; assay type: functional, Canis lupus familiaris, Heart right ventricle; summary of the method: as §1
[15] = system: Canis familiaris; assay: Inotropic activity determined by evaluating the % change in contractile force (CF) of right ventricle at a dose of 10 ug/kg administered intravenously […]; assay type: functional, Canis lupus familiaris, Heart right ventricle; summary of the method: as §1
[16] = system: Canis familiaris; assay: Inotropic activity determined by evaluating the % change in Cardiac out put (CO)at a dose of 3 ug/kg administered intravenously […]; assay type: functional, Canis lupus familiaris; summary of the method: as §1
[17] = system: Canis familiaris; assay: Inotropic activity determined by evaluating the % change in contractile force (CF) of right ventricle at a dose of 3 ug/kg administered intravenously […]; assay type: functional, Canis lupus familiaris, Heart right ventricle; summary of the method: as §1
[18] = system: Canis familiaris; assay: Inotropic activity determined by evaluating the maximum rate of rise in left ventricular pressure at a dose of 10 ug/kg administered intravenously […]; assay type: functional, Canis lupus familiaris, Muscle tissue; summary of the method: as §1
[19] = system: Canis familiaris; assay: Inotropic activity determined by evaluating the % change in Systolic Blood Pressure (SBP) at a dose of 10 ug/kg administered intravenously […]; assay type: functional, Canis lupus familiaris; summary of the method: as §1
[20] = species on record: Canis familiaris; assay: Positive inotropic activity determined in the […](that produced 30% increase in dose- response curves [dP/dt(max)]); assay type: functional; details: Canis lupus familiaris
Summary of the method: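 In the anesthetized open-chest dog (mongrel, 7–15 kg, pentobarbital 30 mg/kg iv, ventilated on room air), compounds were given intravenously and LV dP/dtmax was recorded. The dose giving a 30% rise in dP/dtmax was read from the dose-response curves. Results are mean ± SEM (n = 3) or mean ± range (n = 2).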

[21] = system: Canis familiaris; assay: Inotropic activity determined by evaluating the % change in Heart Rate (HR) at a dose of 1000 ug/kg administered intravenously […]; assay type: functional, Canis lupus familiaris; summary of the method: as §1
[22] = system: Canis familiaris; assay: Inotropic activity determined by evaluating the % change in contractile force (CF) of right ventricle at a dose of 1000 ug/kg administered intravenously […]; assay type: functional, Canis lupus familiaris, Heart right ventricle; summary of the method: as §1
[23] = system: Canis familiaris; assay: Inotropic activity determined by evaluating the % change in Systolic Blood Pressure (SBP) at a dose of 300 ug/kg administered intravenously […]; assay type: functional, Canis lupus familiaris, Muscle tissue; summary of the method: as §1
[24] = system: Canis familiaris; assay: Inotropic activity determined by evaluating the maximum rate of rise in left ventricular pressure at a dose of 300 ug/kg administered intravenously […]; assay type: functional, Canis lupus familiaris, Muscle tissue; summary of the method: as §1
[25] = system: Canis familiaris; assay: Inotropic activity determined by evaluating the maximum rate of rise in left ventricular pressure at a dose of 1000 ug/kg administered intravenously […]; assay type: functional, Canis lupus familiaris, Muscle tissue; summary of the method: as §1
[26] = system: Canis familiaris; assay: Inotropic activity determined by evaluating the % change in Diastolic Blood Pressure (DBP) at a dose of 1000 ug/kg administered intravenously […]; assay type: functional, Canis lupus familiaris; summary of the method: as §1
[27] = system: Canis familiaris; assay: Inotropic activity determined by evaluating the % change in Systolic Blood Pressure (SBP) at a dose of 1000 ug/kg administered intravenously […]; assay type: functional, Canis lupus familiaris, Muscle tissue; summary of the method: as §1
[28] = system: Canis familiaris; assay: Inotropic activity determined by evaluating the % change in Heart Rate (HR) at a dose of 300 ug/kg administered intravenously […]; assay type: functional, Canis lupus familiaris, Muscle tissue; summary of the method: as §1
[29] = system: Canis familiaris; assay: Inotropic activity determined by evaluating the % change in Cardiac out put (CO)at a dose of 300 ug/kg administered intravenously […]; assay type: functional, Canis lupus familiaris; summary of the method: as §1
[30] = system: Canis familiaris; assay: Inotropic activity determined by evaluating the % change in Diastolic Blood Pressure (DBP) at a dose of 300 ug/kg administered intravenously […]; assay type: functional, Canis lupus familiaris; summary of the method: as §1
[31] = system: Canis familiaris; assay: Inotropic activity determined by evaluating the % change in contractile force (CF) of right ventricle at a dose of 300 ug/kg administered intravenously […]; assay type: functional, Canis lupus familiaris, Heart right ventricle; summary of the method: as §1
[32] = system: Canis familiaris; assay: Inotropic activity determined by evaluating the % change in Cardiac out put (CO)at a dose of 1000 ug/kg administered intravenously […]; assay type: functional, Canis lupus familiaris; summary of the method: as §1
[33] = system: Canis familiaris; assay: Inotropic activity determined by evaluating the % change in Cardiac out put (CO)at a dose of 30 ug/kg administered intravenously […]; assay type: functional, Canis lupus familiaris; summary of the method: as §1
[34] = system: Canis familiaris; assay: Inotropic activity determined by evaluating the % change in contractile force (CF) of right ventricle at a dose of 30 ug/kg administered intravenously […]; assay type: functional, Canis lupus familiaris, Heart right ventricle; summary of the method: as §1
[35] = system: Canis familiaris; assay: Inotropic activity determined by evaluating the % change in Heart Rate (HR) at a dose of 30 ug/kg administered intravenously […]; assay type: functional, Canis lupus familiaris; summary of the method: as §1
[36] = system: Canis familiaris; assay: Inotropic activity determined by evaluating the maximum rate of rise in left ventricular pressure at a dose of 30 ug/kg administered intravenously […]; assay type: functional, Canis lupus familiaris, Muscle tissue; summary of the method: as §1
[37] = system: Canis familiaris; assay: Inotropic activity determined by evaluating the % change in Systolic Blood Pressure (SBP) at a dose of 30 ug/kg administered intravenously […]; assay type: functional, Canis lupus familiaris, Muscle tissue; summary of the method: as §1
[38] = system: Canis familiaris; assay: Inotropic activity determined by evaluating the % change in Diastolic Blood Pressure (DBP) at a dose of 30 ug/kg administered intravenously […]; assay type: functional, Canis lupus familiaris; summary of the method: as §1

| Compound | Change of HR [3] [%] | ED15 [6] [µg] | Change of DBP [7] [%] | Change of HR [8] [%] | dP/dt [9] [%] | Change of SBP [11] [%] | Change of CO [12] [%] | Change of DBP [13] [%] | Change of CF [15] [%] | Change of CO [16] [%] | Change of CF [17] [%] | dP/dt [18] [%] | Change of SBP [19] [%] | ED30 [20] [µg/kg] | Change of CO [33] [%] | Change of CF [34] [%] | Change of HR [35] [%] | dP/dt [36] [%] | Change of SBP [37] [%] | Change of DBP [38] [%] | also measured |
| --- | --- | --- | --- | --- | --- | --- | --- | --- | --- | --- | --- | --- | --- | --- | --- | --- | --- | --- | --- | --- | --- |
| CC1CC(=O)NN=C1c1ccc(Nc2ccncc2)cc1.Cl (stereo not drawn) | 25.1 | 1.5 | -21.2 | 15.8 | 19.5 | -14.1 | 24.5 | -31.4 | 61.5 | 11.7 | 22.7 | 58.4 | -23.6 | 4.4 | – | – | – | – | – | – | Change of HR [1]: 3.4%; Change of DBP [2]: -7.3%; Change of SBP [4]: -4.7%; Change of CO [5]: 5.1%; dP/dt [10]: 8.1%; Change of CF [14]: 7.9% |
| CCc1cc(O)nnc1-c1ccc(Nc2ccncc2)cc1.Cl | – | >300 | – | – | – | – | – | – | – | – | – | – | – | > 1000 | – | – | – | – | – | – | Change of HR [21]: -2.9%; Change of CF [22]: 4.2%; Change of SBP [23]: 0.4%; dP/dt [24]: 1%; dP/dt [25]: -0.9%; Change of DBP [26]: -9.3%; Change of SBP [27]: -5%; Change of HR [28]: -0.1%; Change of CO [29]: 3.9%; Change of DBP [30]: -0.9%; Change of CF [31]: 2.8%; Change of CO [32]: 8.6% |
| Cl.O=C1CCC(c2ccc(Nc3ccncc3)cc2)=NN1 | 9.9 | 4.1 | -10.9 | 5.8 | 20.9 | -7.9 | 17.2 | -22 | 56.4 | 12.6 | 34.4 | 37.3 | -16.1 | 8.5 | 27.7 | 78.9 | 17.4 | 69.1 | -24.9 | -32.9 | – |
| CC1CC(=O)NN=C1c1ccc(Nc2ccccn2)cc1.Cl (stereo not drawn) | 5.3 | 3.2 | – | – | – | – | 12.7 | -22.4 | 19.5 | – | – | 19.3 | -14.1 | 22 | 15.8 | 44.4 | 8.9 | 46.4 | -17.6 | -31 | – |
